Source: ChEMBL document CHEMBL1155950, “Novel amidino-substituted thienyl- and furylvinylbenzimidazole: derivatives and their photochemical conversion into corresponding diazacyclopenta[c]fluorenes. synthesis, interactions with DNA and RNA, and antitumor evaluation. 4” (J Med Chem, 2008)
pIC50: −log10 of the molar value. Activity calls are given as the source filed them. No cut-off for these calls is given here.

Key:
[1] = tested on: MIA PaCa-2; assay: Cell cycle arrest in human MiaPaCa2 cells assessed as accumulation at sub G1 phase at 10 uM after 72 hrs by flow cytometry; type: functional
Outline: (§1)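 2 × 10⁵ cells per well, compound (10 µM) added after 24 h, then 24, 48 or 72 h. Floating and attached cells pooled, fixed in 70% ethanol and kept at −20 °C. Stained with PI 1 µg/mL plus RNase A 0.2 µg/µL. 20 000 events by flow cytometry, phase percentages from DNA histograms. Duplicates, repeated at least twice.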

[2] = tested on: Nucleic Acid; assay: Binding affinity to polyA-polyU double stranded RNA at 0.3 of [compound]/[double stranded polynucleotide] at pH 7.0 by thermal denaturation assay; type: nucleic-acid assay
Outline: (§2)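 Absorbance at 260 nm followed against temperature for free polynucleotide and complexes, in Na cacodylate buffer pH 7.0, I = 0.05 mol dm^-3. Ligand absorbance subtracted and curves normalized. Tm taken from the first-derivative maximum or by tangent method. ΔTm = Tm(complex) − Tm(free), average of at least two runs, error ±0.5 °C.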

[3] = tested on: DNA; assay: Binding affinity to calf thymus DNA at pH 7.0 by fluorimetric titration; type: nucleic-acid assay; details: Bos taurus
Outline: (§3)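 Polynucleotide, given as phosphate concentration, added in portions to the compound in Na cacodylate buffer pH 7.0, I = 0.05 mol dm^-3, with polynucleotide in high excess. Emission recorded 350–550 nm, absorbance below 0.05 at excitation. Ks and n from nonlinear least-squares Scatchard fits. log K recalculated at fixed n = 0.2.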

[4] = tested on: MIA PaCa-2; assay: Cell cycle arrest in human MiaPaCa2 cells assessed as accumulation at G1/G0 phase at 10 uM after 72 hrs by flow cytometry; type: functional; outline: as §1
[5] = tested on: MIA PaCa-2; assay: Induction of apoptosis in human MiaPaCa2 cells at 5 uM after 72 hrs by annexin V assay; type: functional
Outline: (§4)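 2 × 10⁴ cells per well, compounds added after 24 h, exposure 72 h. Floating and attached cells collected, washed and stained with annexin-V-fluorescein plus PI in Hepes buffer, then counted by fluorescence microscopy. Annexin-V-positive cells scored apoptotic, annexin-V/PI-positive scored necrotic. Apoptotic percentage taken relative to total cells.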

[6] = tested on: DNA; assay: Binding affinity to calf thymus DNA at 0.2 of [compound]/[calf thymus DNA] at pH 7.0 by thermal denaturation assay; type: nucleic-acid assay; details: Bos taurus; outline: as §2
[7] = tested on: MIA PaCa-2; assay: Cell cycle arrest in human MiaPaCa2 cells assessed as accumulation at G2/M phase at 10 uM after 24 hrs by flow cytometry; type: functional; outline: as §1
[8] = organism: Bos taurus; assay: Inhibition of calf thymus topoisomerase 1-mediated supercoiled plasmid pCI DNA relaxation activity at 200 uM after 30 mins by gel electrophoresis
Outline: (§5)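 Calf thymus topoisomerase I (8 U) with 0.8 µg supercoiled pCI in Tris-HCl pH 7.5 buffer with 175 mM KCl, 5 mM MgCl2, 0.1 mM EDTA and 2.5% glycerol, 37 °C for 30 min. Stopped with SDS, then proteinase K at 37 °C for 15 min and phenol/chloroform extraction. Run on 1% agarose with or without 0.5 µg/mL EtBr and viewed under UV.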

[9] = tested on: HeLa; assay: Induction of apoptosis in human HeLa cells at 10 uM after 72 hrs by annexin V assay; type: functional; outline: as §4
[10] = tested on: HeLa; assay: Induction of apoptosis in human HeLa cells at 5 uM after 72 hrs by annexin V assay; type: functional; outline: as §4
[11] = tested on: DNA; assay: Binding affinity to calf thymus DNA at 0.3 of [compound]/[calf thymus DNA] at pH 7.0 by thermal denaturation assay; type: nucleic-acid assay; details: Bos taurus; outline: as §2
[12] = tested on: HeLa; assay: Antiproliferative activity against human HeLa cells after 72 hrs by MTT assay; type: functional, cell-based
Outline: (§6)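 Monolayer cultures in DMEM with 10% FBS, 2 mM L-glutamine, penicillin and streptomycin, at 37 °C in 5% CO2. Seeded at 1 × 10⁴ to 3 × 10⁴ cells/mL on day 0. Compounds added at 10^-8 to 10^-4 M, then 72 h. MTT read-out, quadruplicate in three experiments, with a solvent control. IC50 by linear regression of percent growth around 50%.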

[13] = tested on: DNA; assay: Binding affinity to calf thymus DNA at 0.1 of [compound]/[calf thymus DNA] at pH 7.0 by thermal denaturation assay; type: nucleic-acid assay; details: Bos taurus; outline: as §2
[14] = tested on: MIA PaCa-2; assay: Cell cycle arrest in human MiaPaCa2 cells assessed as accumulation at G2/M phase at 10 uM after 48 hrs by flow cytometry; type: functional; outline: as §1
[15] = Antiproliferative activity against human WI38 cells after 72 hrs by MTT assay; type: cell-based; details: WI-38, 72 h
[16] = tested on: MIA PaCa-2; assay: Cell cycle arrest in human MiaPaCa2 cells assessed as accumulation at S phase at 10 uM after 72 hrs by flow cytometry; type: functional; outline: as §1
[17] = tested on: MIA PaCa-2; assay: Cell cycle arrest in human MiaPaCa2 cells assessed as accumulation at S phase at 10 uM after 24 hrs by flow cytometry; type: functional; outline: as §1
[18] = tested on: MIA PaCa-2; assay: Induction of apoptosis in human MiaPaCa2 cells at 10 uM after 72 hrs by annexin V assay; type: functional; outline: as §4
[19] = tested on: MIA PaCa-2; assay: Cell cycle arrest in human MiaPaCa2 cells assessed as accumulation at G1/G0 phase at 10 uM after 24 hrs by flow cytometry; type: functional; outline: as §1
[20] = organism: Bos taurus; assay: Inhibition of calf thymus topoisomerase 1 assessed as induction of supercoiled plasmid pCI DNA nicking at 200 uM after 30 mins by gel electrophoresis; outline: as §5
[21] = tested on: SW-620; assay: Antiproliferative activity against human SW620 cells after 72 hrs by MTT assay; type: functional, cell-based; details: SW-620, 72 h; outline: as §6
[22] = Binding affinity to polyG-polyC double stranded RNA at pH 7.0 by fluorimetric titration; outline: as §3
[23] = tested on: HEp-2; assay: Antiproliferative activity against human Hep2 cells after 72 hrs by MTT assay; type: functional, cell-based; details: HEp-2, 72 h; outline: as §6
[24] = Binding affinity to polyA-polyU double stranded RNA at pH 7.0 by fluorimetric titration; outline: as §3
[25] = tested on: MIA PaCa-2; assay: Cell cycle arrest in human MiaPaCa2 cells assessed as accumulation at sub G1 phase at 10 uM after 48 hrs by flow cytometry; type: functional; outline: as §1
[26] = tested on: MIA PaCa-2; assay: Cell cycle arrest in human MiaPaCa2 cells assessed as accumulation at sub G1 phase at 10 uM after 24 hrs by flow cytometry; type: functional; outline: as §1
[27] = tested on: MIA PaCa-2; assay: Cell cycle arrest in human MiaPaCa2 cells assessed as accumulation at S phase at 10 uM after 48 hrs by flow cytometry; type: functional; outline: as §1
[28] = tested on: MIA PaCa-2; assay: Cell cycle arrest in human MiaPaCa2 cells assessed as accumulation at G1/G0 phase at 10 uM after 48 hrs by flow cytometry; type: functional; outline: as §1
[29] = tested on: MIA PaCa-2; assay: Cell cycle arrest in human MiaPaCa2 cells assessed as accumulation at G2/M phase at 10 uM after 72 hrs by flow cytometry; type: functional; outline: as §1
[30] = tested on: MCF7; assay: Antiproliferative activity against human MCF7 cells after 72 hrs by MTT assay; type: functional, cell-based; details: MCF7, 72 h; outline: as §6
[31] = tested on: MIA PaCa-2; assay: Antiproliferative activity against human MiaPaCa2 cells after 72 hrs by MTT assay; type: functional, cell-based; details: MIA PaCa-2, 72 h; outline: as §6
[32] = organism: Bos taurus; assay: Inhibition of calf thymus topoisomerase 1-mediated supercoiled plasmid pCI DNA relaxation activity at 10 uM after 30 mins by gel electrophoresis
Outline: (§7)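 Calf thymus topoisomerase I (8 U) with 0.8 µg negatively supercoiled pCI plasmid in relaxation buffer (10 mM Tris-HCl pH 7.5, 175 mM KCl, 5 mM MgCl2, 0.1 mM EDTA, 2.5% glycerol), ± test agent, 37 °C for 30 min. Stopped with SDS, then proteinase K digestion and phenol/chloroform/isoamyl alcohol extraction. Split onto 1% agarose gels with or without 0.5 µg/mL ethidium bromide. Nicked, relaxed and supercoiled bands viewed under UV.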

[33] = organism: Bos taurus; assay: Inhibition of calf thymus topoisomerase 1 assessed as induction of supercoiled plasmid pCI DNA nicking at 10 uM after 30 mins by gel electrophoresis; outline: as §7
[34] = organism: Bos taurus; assay: Inhibition of calf thymus topoisomerase 1 assessed as induction of supercoiled plasmid pCI DNA nicking at 100 uM after 30 mins by gel electrophoresis; outline: as §7

## C(=C\c1cccs1)/c1nc2ccc(C3=NCCN3)cc2[nH]1.Cl
[1]
  Activity: 3%
[2]
  ΔTm: 2.2 °C
[3]
  log K: 5
[4]
  Activity: 55%
[5]
  Activity: 2%
[6]
  ΔTm: 1.3 °C
[7]
  Activity: 19%
[8]
  Activity: Active
[9]
  Activity: 14%
[10]
  Activity: 8%
[11]
  ΔTm: 1.4 °C
[12]
  pIC50: 5.30
[13]
  ΔTm: 1.3 °C
[14]
  Activity: 20%
[15]
  pIC50: 4.54
[16]
  Activity: 26%
[17]
  Activity: 42%
[18]
  Activity: 4%
[19]
  Activity: 39%
[20]
  Activity: Active
[21]
  pIC50: 4.96
[22]
  log K: 5.6
[23]
  pIC50: 4.96
[24]
  log K: 5.8
[25]
  Activity: 1%
[26]
  Activity: 1%
[27]
  Activity: 31%
[28]
  Activity: 49%
[29]
  Activity: 19%
[30]
  pIC50: 5.52
[31]
  pIC50: 5.00

## C(=C\c1ccco1)/c1nc2ccc(C3=NCCN3)cc2[nH]1
[12]
  pIC50: 5.00
[15]
  pIC50: < 4.00
[21]
  pIC50: 4.30
[23]
  pIC50: 4.17
[30]
  pIC50: 5.05
[31]
  pIC50: 4.29

## CC[n+]1c(-c2ccccc2)c2cc(N)ccc2c2ccc(N)cc21
[32]
  Activity: Active
[33]
  Activity: inactive

## N=C(NC1CCCCC1)c1ccc2nc(/C=C/c3ccco3)[nH]c2c1
[2]
  ΔTm: 1.6 °C
[3]
  log K: 5.2
[6]
  ΔTm: 1.6 °C
[11]
  ΔTm: 1.5 °C
[12]
  pIC50: 5.22
[13]
  ΔTm: 1 °C
[15]
  pIC50: < 4.00
[21]
  pIC50: < 4.00
[23]
  pIC50: 4.19
[30]
  pIC50: 4.72
[31]
  pIC50: 4.11

## N=C(N)c1ccc2nc(/C=C/c3ccco3)[nH]c2c1
[12]
  pIC50: 5.40
[15]
  pIC50: < 4.00
[21]
  pIC50: 4.80
[23]
  pIC50: 4.72
[30]
  pIC50: 4.92
[31]
  pIC50: < 4.00

## CC[C@@]1(O)C(=O)OCc2c1cc1n(c2=O)Cc2cc3ccccc3nc2-1
[34]
  Activity: Active
